Values after ≈ are worked out from the molar mass of the structure shown. Active and inactive are the calls of the source. The calls are words filed in the database; no cut-off is given here.
Experiments:
[1] = Genotoxicity in Salmonella typhimurium TA100 by Ames mutagenicity test; format: toxicity; settings: salmonella enterica subsp. enterica serovar typhimurium
[2] = Genotoxicity in Salmonella typhimurium TA98 by Ames mutagenicity test; format: toxicity; settings: salmonella enterica subsp. enterica serovar typhimurium
[3] = Cmax in BALB/c mouse at 10 mg/kg, po by LC-MS analysis; format: ADME, organism-based; parameters: dose 10 mg/kg, route po; settings: in vivo
Method in brief: (§1)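 Female BALB/c mice, 6-8 weeks old. Dosed i.v. at 2 or 3 mg/kg, or orally at 10 mg/kg. Vehicles varied by compound: DMSO/Captisol, DMSO/PEG400/SBE-b-CD, or DMSO/Cremophor EL/Captisol. Blood was held at 4°C within 1 h, then centrifuged at 3200 × g for 10 min at 4°C. Plasma was kept at 4°C, and compound levels were measured by LC-MS.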

[4] = Cytotoxicity against HEK293 cells assessed as inhibition of cell growth; format: toxicity, cell-based; settings: human
[5] = Solubility of the compound at pH 7.4; format: physicochemical; settings: buffer
[6] = system: Mycobacterium tuberculosis; experiment: Antitubercular activity against Mycobacterium tuberculosis H37Rv ATCC 27294 expressing the green fluorescence protein infected in mouse RAW264.7 cells assessed as inhibition of bacterial growth pre-infected with cell followed by compound addition and measured after 5 days by Hoechst 33342 staining based analysis; format: functional, organism-based; settings: H37Rv ATCC 27294, RAW264.7, 120 h
Method in brief: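 RAW 264.7 cells, passages 2-9, were infected with washed H37Rv-GFP at MOI 20 for 2 h at 37°C with shaking. Cells were washed and plated at 20,000/well over 2-fold compound dilutions for 5 days. Nuclei were stained with 5 µM Hoechst (final) and 3 fields/well imaged. Four parameters (cell count, bacterial area, area per infected cell, infected-cell ratio) were each fitted by 4-parameter sigmoid, and the IC50s averaged.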

[7] = Protein binding in mouse plasma; format: ADME, cell-free; settings: read-out: PPB (converted)
[8] = Half-life in BALB/c mouse at 3 mg/kg, iv by LC-MS analysis; format: ADME, organism-based; settings: in vivo; method in brief: as §1
[9] = Metabolic stability in mouse liver microsome assessed as phase I mediated metabolite formation by measuring half-life; format: ADME; settings: microsomes
[10] = system: Mycobacterium tuberculosis; experiment: Antibacterial activity against Mycobacterium tuberculosis H37Rv ATCC 27294 infected in BALB/c mouse assessed as reduction in CFU in lungs at 20 mg/kg, po administered five times a week for 28 days; format: functional, organism-based; settings: time 28.0 day
Method in brief: (§2)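 Female BALB/c mice, 6-8 weeks old, were infected intranasally with ~300-600 CFU H37Rv, 5 mice per group. Oral gavage began at day 21, 5 days/week for 4 weeks. Lungs were taken a day after the last dose, homogenized in PBS, serially diluted and plated in duplicate on 7H11-OADC agar for 2-5 weeks at 37°C. Detection limit ~2.3 logs. Bonferroni test against vehicle-treated mice.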

[11] = Genotoxicity in Salmonella typhimurium TA100 in the presence of S9 fraction by Ames mutagenicity test; format: toxicity, subcellular; settings: salmonella enterica subsp. enterica serovar typhimurium
[12] = Half-life in BALB/c mouse at 10 mg/kg, po by LC-MS analysis; format: ADME, organism-based; settings: in vivo; method in brief: as §1
[13] = Volume of distribution at steady state in BALB/c mouse at 3 mg/kg, iv by LC-MS analysis; format: ADME, organism-based; settings: in vivo, read-out: Vdss; method in brief: as §1
[14] = system: Mycobacterium tuberculosis; experiment: Antitubercular activity against Mycobacterium tuberculosis H37Rv ATCC 27294 expressing the green fluorescence protein assessed as inhibition of bacterial growth by measuring GFP fluorescence incubated for 5 days by fluorescence based plate reader analysis; format: functional, organism-based; settings: H37Rv ATCC 27294, 120 h
Method in brief: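 H37Rv-GFP was grown 14 days in 7H9/OADC/Tween/glycerol/hygromycin, washed, and seeded at ~3×10^6 CFU/mL. Compounds were given as 10-point 2-fold series starting at 20 or 1 µM, in 1% DMSO final. Plates ran 5 days at 37°C, 5% CO2, with rifampicin 1 µg/mL as positive control. GFP fluorescence was read and IC50 taken from a 4-parameter sigmoid fit.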

A549 = experiment: Cytotoxicity against human A549 cells assessed as inhibition of cell growth; format: functional, cell-based
[15] = Stability in mouse plasma measured after 2 hrs; format: ADME, cell-free; settings: read-out: Stability
[16] = Metabolic stability in human liver microsome assessed as phase II mediated metabolite formation by measuring half-life; format: ADME; settings: microsomes
[17] = Stability in human plasma measured after 2 hrs; format: ADME, cell-free; settings: read-out: Stability
[18] = Ratio of drug concentration in lung to plasma in BALB/c mouse at 10 mg/kg, po by LC-MS analysis; format: ADME, organism-based; method in brief: as §1
[19] = Drug concentration in BALB/c mouse plasma at 10 mg/kg, po by LC-MS analysis; format: ADME, organism-based; settings: in vivo; method in brief: as §1
HepG2 = experiment: Cytotoxicity against human HepG2 cells assessed as inhibition of cell growth; format: functional, cell-based
[20] = system: Mycobacterium tuberculosis; experiment: Antibacterial activity against Mycobacterium tuberculosis H37Rv ATCC 27294 infected in BALB/c mouse assessed as decrease in number of CFU in lungs at 100 mg/kg, po administered five times a week for 28 days; format: functional; settings: time 28 day; method in brief: as §2
[21] = system: Mycobacterium tuberculosis; experiment: Antibacterial activity against Mycobacterium tuberculosis H37Rv ATCC 27294 infected in BALB/c mouse assessed as reduction in CFU in lungs at 50 mg/kg, po administered five times a week for 28 days; format: functional, organism-based; settings: time 28.0 day; method in brief: as §2
[22] = system: Mycobacterium tuberculosis; experiment: Antibacterial activity against Mycobacterium tuberculosis H37Rv ATCC 27294 infected in BALB/c mouse assessed as reduction in bacterial burden in lungs at 100 mg/kg, po administered five times a week for 28 days; format: functional; settings: time 28 day; method in brief: as §2
[23] = Metabolic stability in mouse liver microsome assessed as phase II mediated metabolite formation by measuring half-life; format: ADME; settings: microsomes
[24] = Oral bioavailability in BALB/c mouse at 10 mg/kg by LC-MS analysis; format: ADME, organism-based; settings: in vivo; method in brief: as §1
[25] = Metabolic stability in human liver microsome assessed as phase I mediated metabolite formation by measuring half-life; format: ADME; settings: microsomes
[26] = Tmax in BALB/c mouse at 10 mg/kg, po by LC-MS analysis; format: ADME, organism-based; settings: in vivo; method in brief: as §1
[27] = Clearance in BALB/c mouse at 3 mg/kg, iv by LC-MS analysis; format: ADME, organism-based; settings: in vivo; method in brief: as §1
[28] = Drug concentration in BALB/c mouse lung at 10 mg/kg, po by LC-MS analysis; format: ADME, organism-based; settings: in vivo; method in brief: as §1
[29] = Genotoxicity in Salmonella typhimurium TA98 in the presence of S9 fraction by Ames mutagenicity test; format: toxicity, subcellular; settings: salmonella enterica subsp. enterica serovar typhimurium
[30] = AUClast in BALB/c mouse at 10 mg/kg, po by LC-MS analysis; format: ADME, organism-based; parameters: dose 10 mg/kg, route po; settings: in vivo; method in brief: as §1
[31] = Solubility of the compound at pH 2.1; format: physicochemical; settings: buffer
[32] = Protein binding in human plasma; format: ADME, cell-free; settings: read-out: PPB (converted)
Jurkat = experiment: Cytotoxicity against human Jurkat cells assessed as inhibition of cell growth; format: functional, cell-based
[33] = Clearance in BALB/c mouse at 2 mg/kg, iv by LC-MS analysis; format: ADME, organism-based; settings: in vivo; method in brief: as §1
[34] = Half-life in BALB/c mouse at 2 mg/kg, iv by LC-MS analysis; format: ADME, organism-based; settings: in vivo; method in brief: as §1
[35] = system: Mycobacterium tuberculosis; experiment: Antibacterial activity against Mycobacterium tuberculosis H37Rv ATCC 27294 infected in BALB/c mouse assessed as reduction in bacterial load in lungs at 25 to 100 mg/kg, po administered five times a week for 28 days; format: functional, organism-based; settings: dose 25-100 mg/kg, time 28.0 day; method in brief: as §2
[36] = Volume of distribution at steady state in BALB/c mouse at 2 mg/kg, iv by LC-MS analysis; format: ADME, organism-based; settings: in vivo, read-out: Vdss; method in brief: as §1
[37] = Stability in mouse plasma measured after 4 hrs; format: ADME, cell-free; settings: read-out: Stability
[38] = Stability in human plasma measured after 4 hrs; format: ADME, cell-free; settings: read-out: Stability

| SMILES | Activity [1] | Activity [2] | Cmax [3] | IC50 [4] | solubility [5] | IC50 [6] | fraction unbound [7] | t1/2 [9] | Activity [11] | half-life [12] | IC50 [14] | IC50 (A549) | remaining at 2 h [15] | t1/2 [16] | remaining at 2 h [17] | Kp [18] | t1/2 [23] | t1/2 [25] | solubility [31] | fraction unbound [32] | also measured |
| --- | --- | --- | --- | --- | --- | --- | --- | --- | --- | --- | --- | --- | --- | --- | --- | --- | --- | --- | --- | --- | --- |
| O=C(Nc1ccc(-c2ccc(F)cn2)cc1)c1cc2sc(NCCN3CCOCC3)nc2s1 | Non-Toxic | Non-Toxic | 2940 ng/mL | > 50 µM | 0.76 µg/mL (≈ 1.57 µM) | 190 nM | 0.002 | 45.5 min | Non-Toxic | 138 min | 760 nM | > 50 µM | > 100% | > 60 min | 98.2% | 4.8 | > 60 min | > 60 min | 43.6 µg/mL (≈ 90.2 µM) | 0.002 | half-life [8]: 72 min; Activity [10]: inactive; Vd [13]: 1.52 L/kg; Cp [19]: 3380 ng/mL; IC50 (HepG2): > 50 µM; Activity [20]: 2.7 log10CFU; Activity [21]: Active; log(activity) [22]: 4; bioavailability [24]: 102%; Tmax [26]: 1 h; clearance [27]: 14.9 mL/min/kg; Ct [28]: 16180 ng/mL; Activity [29]: Non-Toxic; AUC(0-t) [30]: 10400 ng·h/mL; IC50 (Jurkat): > 50 µM |
| Cc1nc2cc(NC(=O)c3cc4sc(N5CCC(C(=O)N(C)C)CC5)nc4s3)ccc2o1 | Non-Toxic | Non-Toxic | 7010 ng/mL | > 50 µM | 1.2 µg/mL (≈ 2.56 µM) | 510 nM | 0.036 | > 60 min | Non-Toxic | 59.4 min | 500 nM | > 50 µM | 95.7% | 99.7 min | 86.1% | 0.7 | 124 min | > 60 min | 4 µg/mL (≈ 8.52 µM) | 0.049 | clearance [33]: 11.8 mL/min/kg; half-life [34]: 55.2 min; Cp [19]: 4400 ng/mL; IC50 (HepG2): > 50 µM; bioavailability [24]: 71.2%; Activity [35]: inactive; Tmax [26]: 1 h; Ct [28]: 2986 ng/mL; Activity [29]: Non-Toxic; AUC(0-t) [30]: 10000 ng·h/mL; IC50 (Jurkat): > 50 µM; Vd [36]: 0.701 L/kg |
| Cc1nc2cc(NC(=O)c3cc4sc(N5CCOCC5)nc4s3)ccc2o1 |  |  | 313 ng/mL |  | 0.82 µg/mL (≈ 2.05 µM) | 200 nM | 0.001 | > 60 min |  |  | 420 nM |  |  | > 60 min |  |  | > 60 min | > 60 min | 5.3 µg/mL (≈ 13.2 µM) | 0.012 | clearance [33]: 121 mL/min/kg; half-life [34]: 19.8 min; remaining at 4 h [37]: 74.7%; remaining at 4 h [38]: 86.8%; Vd [36]: 0.626 L/kg |
